Legend:
[1] = biological target: T1, Norepinephrine transporter (Rattus norvegicus, UniProt Q9WTR4); experiment: Tested for the binding affinity towards Norepinephrine transporter in rat cerebral cortex by displacing [3H]nisoxetine radioligand; type: tissue-based
Summary of the method: (§1)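 Competition binding with 0.5 nM [³H]nisoxetine as final radioligand concentration.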

[2] = biological target: Sodium-dependent dopamine transporter (Rattus norvegicus, UniProt P23977); experiment: 50% Inhibition against dopamine transporter (DAT) in rat striatal tissue by displacing [3H]WIN-35428 radioligand; type: tissue-based, Striatum
Chain of Sodium-dependent dopamine transporter (P23977 whole entry): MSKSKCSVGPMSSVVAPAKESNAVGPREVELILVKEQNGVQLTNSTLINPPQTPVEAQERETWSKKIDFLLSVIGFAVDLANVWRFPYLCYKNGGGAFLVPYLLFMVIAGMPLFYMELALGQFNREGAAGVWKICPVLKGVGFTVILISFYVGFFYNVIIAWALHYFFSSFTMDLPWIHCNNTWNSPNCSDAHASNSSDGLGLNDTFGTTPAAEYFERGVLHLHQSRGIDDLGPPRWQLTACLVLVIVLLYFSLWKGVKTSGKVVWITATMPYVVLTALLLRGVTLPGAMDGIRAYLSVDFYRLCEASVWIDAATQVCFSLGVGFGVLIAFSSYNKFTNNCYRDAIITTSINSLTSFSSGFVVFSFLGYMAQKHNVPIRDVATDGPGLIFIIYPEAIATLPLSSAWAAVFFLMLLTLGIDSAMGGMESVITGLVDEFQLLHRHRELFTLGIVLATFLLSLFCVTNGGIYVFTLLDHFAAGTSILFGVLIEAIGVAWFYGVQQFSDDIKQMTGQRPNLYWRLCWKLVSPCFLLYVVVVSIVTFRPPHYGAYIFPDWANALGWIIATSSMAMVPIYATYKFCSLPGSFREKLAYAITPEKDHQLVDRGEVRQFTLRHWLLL
Summary of the method: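 Competition binding with 0.5 nM [³H]WIN35,428 as final radioligand concentration.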

[3] = biological target: T2, Sodium-dependent serotonin transporter (Rattus norvegicus, UniProt P31652); experiment: 50% Inhibition against Serotonin transporter in rat midbrain tissue by displacing [3H]paroxetine radioligand; type: tissue-based
T2 sequence (P31652 whole entry): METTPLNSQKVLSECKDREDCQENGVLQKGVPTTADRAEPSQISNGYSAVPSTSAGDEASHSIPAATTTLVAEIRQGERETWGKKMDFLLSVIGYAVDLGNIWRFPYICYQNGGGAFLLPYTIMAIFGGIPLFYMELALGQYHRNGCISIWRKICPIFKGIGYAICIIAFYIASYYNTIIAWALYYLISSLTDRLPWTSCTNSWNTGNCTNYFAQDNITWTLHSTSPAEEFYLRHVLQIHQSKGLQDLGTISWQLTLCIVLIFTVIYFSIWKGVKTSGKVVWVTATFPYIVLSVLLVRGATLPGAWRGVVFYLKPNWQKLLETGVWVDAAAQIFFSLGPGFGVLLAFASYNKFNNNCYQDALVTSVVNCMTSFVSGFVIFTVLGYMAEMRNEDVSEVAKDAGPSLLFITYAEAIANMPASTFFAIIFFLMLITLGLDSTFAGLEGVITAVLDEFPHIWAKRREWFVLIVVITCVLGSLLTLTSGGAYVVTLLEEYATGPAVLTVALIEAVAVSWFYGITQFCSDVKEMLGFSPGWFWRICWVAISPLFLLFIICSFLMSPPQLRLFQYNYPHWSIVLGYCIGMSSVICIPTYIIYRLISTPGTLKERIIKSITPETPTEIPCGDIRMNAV
Summary of the method: (§2)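 Competition binding with 0.2 nM [³H]paroxetine as final radioligand concentration.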

[4] = biological target: T2, Sodium-dependent serotonin transporter; experiment: Tested for the binding affinity towards Serotonin transporter in rat midbrain tissue by displacing [3H]paroxetine radioligand; type: tissue-based; summary of the method: as §2
[5] = biological target: T1, Norepinephrine transporter; experiment: 50% Inhibition against Norepinephrine transporter in rat cerebral cortex by displacing [3H]nisoxetine radioligand; type: tissue-based; summary of the method: as §1

T1 sequence (Q9WTR4 whole entry): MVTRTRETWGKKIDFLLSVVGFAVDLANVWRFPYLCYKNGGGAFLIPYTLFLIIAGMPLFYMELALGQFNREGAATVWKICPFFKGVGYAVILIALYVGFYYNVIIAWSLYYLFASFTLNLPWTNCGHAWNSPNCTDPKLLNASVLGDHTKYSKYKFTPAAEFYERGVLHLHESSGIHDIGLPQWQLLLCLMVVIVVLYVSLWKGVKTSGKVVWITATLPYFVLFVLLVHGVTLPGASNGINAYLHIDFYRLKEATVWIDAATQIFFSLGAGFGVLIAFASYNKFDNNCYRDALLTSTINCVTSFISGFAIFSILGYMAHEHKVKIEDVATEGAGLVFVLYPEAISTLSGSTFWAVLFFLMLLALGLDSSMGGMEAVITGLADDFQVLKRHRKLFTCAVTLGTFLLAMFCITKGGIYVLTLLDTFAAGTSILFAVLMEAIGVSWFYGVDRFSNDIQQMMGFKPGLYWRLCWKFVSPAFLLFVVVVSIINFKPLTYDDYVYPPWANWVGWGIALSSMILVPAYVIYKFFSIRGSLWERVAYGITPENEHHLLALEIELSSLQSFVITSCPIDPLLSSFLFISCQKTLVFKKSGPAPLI

Structure (SMILES)	Ki [1] [nM]	IC50 [2] [nM]	IC50 [3] [nM]	Ki [4] [nM]	IC50 [5] [nM]
COC(=O)[C@@H]1C2CC[C@H](C[C@@H]1c1ccccc1)N2C	55	–	–	–	–
COC(=O)C1[C@@H](c2ccc(CCCCc3ccccc3)cc2)CC2CC[C@H]1N2C (stereo partly specified)	1390	228	4820	439	2310
CCCc1ccc([C@H]2CC3CC[C@H](C2C(=O)OC)N3C)cc1 (stereo partly specified)	2360	68.5	70.4	6.4	3920
COC(=O)C1[C@@H](c2ccc3ccccc3c2)CC2CC[C@H]1N2C (stereo partly specified)	12.7	0.51	0.8	0.07	21.1
C=Cc1ccc([C@H]2CC3CC[C@H](C2C(=O)OC)N3C)cc1 (stereo partly specified)	47	1.24	9.5	0.86	78
CC#Cc1ccc([C@H]2CC3CC[C@H](C2C(=O)OC)N3C)cc1 (stereo partly specified)	494	2.37	15.7	1.43	820
COC(=O)C1[C@@H](c2ccc(C#CCCCCO)cc2)CC2CC[C@H]1N2C (stereo partly specified)	5720	57	828	75	9500
COC(=O)C1[C@@H](c2ccc(C#CCc3ccccc3)cc2)CC2CC[C@H]1N2C (stereo partly specified)	16.5	1.82	13.1	1.19	27.4
COC(=O)C1[C@@H](c2ccc(C#Cc3ccccc3)cc2)CC2CC[C@H]1N2C (stereo partly specified)	209	3.7	46.8	4.3	347
COC(=O)C1[C@@H](c2ccc(C#CCCc3ccccc3)cc2)CC2CC[C@H]1N2C (stereo partly specified)	885	6.28	2180	198	1470
COC(=O)C1C(c2ccc3ccccc3c2)CC2CC[C@H]1N2C (stereo partly specified)	42.3	1.1	11.4	1.05	70.2
COC(=O)C1[C@@H](c2ccc(C#CCCCc3ccccc3)cc2)CC2CC[C@H]1N2C (stereo partly specified)	2680	300	1340	122	4450
COC(=O)C1[C@@H](c2ccc(-c3ccccc3)cc2)CC2CC[C@H]1N2C (stereo partly specified)	892	15.6	95.8	8.7	1480
COC(=O)C1[C@@H](c2ccc(CCc3ccccc3)cc2)CC2CC[C@H]1N2C (stereo partly specified)	6.5	5.14	234	21.3	10.8
COC(=O)C1[C@@H](c2ccc(CCCc3ccccc3)cc2)CC2CC[C@H]1N2C (stereo partly specified)	8500	351	1240	113	14200
C=C(c1ccccc1)c1ccc([C@H]2CC3CC[C@H](C2C(=O)OC)N3C)cc1 (stereo partly specified)	4260	474	2710	246	7060
COC(=O)C1[C@@H](c2ccc(Cc3ccccc3)cc2)CC2CC[C@H]1N2C (stereo partly specified)	606	526	7240	658	6670
COC(=O)C1[C@@H](c2ccc(/C=C/Cc3ccccc3)cc2)CC2CC[C@H]1N2C (stereo partly specified)	759	15.8	781	71	1250
COC(=O)C1[C@@H](c2ccc(/C=C\c3ccccc3)cc2)CC2CC[C@H]1N2C (stereo partly specified)	–	11.7	–	–	–
COC(=O)C1[C@@H](c2ccc(/C=C/c3ccccc3)cc2)CC2CC[C@H]1N2C (stereo partly specified)	1180	3.09	335	30.5	1960
C/C=C\c1ccc([C@H]2CC3CC[C@H](C2C(=O)OC)N3C)cc1 (stereo partly specified)	958	5.29	11.4	1.04	1590
COC(=O)C1C2CC[C@H](C[C@H]1c1ccc(C)cc1)N2C (stereo partly specified)	36	–	–	–	60
C#Cc1ccc([C@H]2CC3CC[C@H](C2C(=O)OC)N3C)cc1 (stereo partly specified)	50.1	1.2	4.4	0.4	83.2
CCc1ccc([C@H]2C[C@H]3CCC(C2C(=O)OC)N3C)cc1 (stereo partly specified)	2360	–	–	2.58	–
COC(=O)C1=C(c2ccc3ccccc3c2)CC2CCC1N2C (stereo unspecified)	224	5.17	345	31.4	372
